From ChEMBL document CHEMBL1129268 (J Med Chem, 1996)

What was measured:
[1] = target: T1, Metabotropic glutamate receptor 1 (Homo sapiens, UniProt Q13255); experiment: Agonistic activity at mGlu1-alpha receptor expressed in CHO cells; type: functional, cell-based
[2] = target: T2, Metabotropic glutamate receptor 4 (Homo sapiens, UniProt Q14833); experiment: Agonistic activity at mGlu4a receptor expressed in CHO cells; type: functional, cell-based
In short: (§1)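 CHO cells expressing the receptor were kept at 37 °C in DMEM with 2 mM glutamine, 1% proline and 10% dialyzed FCS, and plated 2 days before assay. Cells were incubated 10 min in PBS with ligand, 10 µM forskolin and 1 mM IBMX, and cAMP was measured by RIA. Agonism is inhibition of forskolin-induced cAMP versus buffer-only control.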

[3] = target: T3, Metabotropic glutamate receptor 6 (Homo sapiens, UniProt O15303); experiment: Agonistic activity at mGlu6 receptor expressed in CHO cells; type: functional, cell-based; in short: as §1
T3 sequence (O15303 whole entry): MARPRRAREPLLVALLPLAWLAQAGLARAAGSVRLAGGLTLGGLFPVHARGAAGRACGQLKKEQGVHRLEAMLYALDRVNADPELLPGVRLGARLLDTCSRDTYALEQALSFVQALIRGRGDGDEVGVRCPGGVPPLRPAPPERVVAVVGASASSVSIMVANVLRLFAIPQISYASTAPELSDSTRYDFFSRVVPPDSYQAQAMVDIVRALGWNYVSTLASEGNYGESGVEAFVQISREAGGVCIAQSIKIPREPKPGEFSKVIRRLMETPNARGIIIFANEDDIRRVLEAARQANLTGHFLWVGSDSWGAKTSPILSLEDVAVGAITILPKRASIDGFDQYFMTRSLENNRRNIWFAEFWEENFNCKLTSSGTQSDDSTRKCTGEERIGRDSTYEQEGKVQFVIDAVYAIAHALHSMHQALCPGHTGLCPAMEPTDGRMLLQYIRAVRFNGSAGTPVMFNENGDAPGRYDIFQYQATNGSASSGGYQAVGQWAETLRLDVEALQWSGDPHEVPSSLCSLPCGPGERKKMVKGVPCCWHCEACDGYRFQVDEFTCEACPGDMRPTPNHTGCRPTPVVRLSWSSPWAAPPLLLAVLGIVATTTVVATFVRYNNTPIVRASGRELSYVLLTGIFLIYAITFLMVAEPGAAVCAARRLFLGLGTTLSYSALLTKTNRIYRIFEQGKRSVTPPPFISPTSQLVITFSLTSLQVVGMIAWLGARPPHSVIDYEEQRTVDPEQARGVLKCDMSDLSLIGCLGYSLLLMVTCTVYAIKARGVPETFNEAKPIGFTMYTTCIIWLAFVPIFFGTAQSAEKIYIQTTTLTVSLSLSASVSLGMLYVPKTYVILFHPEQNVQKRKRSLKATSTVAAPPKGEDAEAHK

[4] = target: T4, Metabotropic glutamate receptor 2 (Homo sapiens, UniProt Q14416); experiment: Agonistic activity at mGlu2 receptor expressed in CHO cells; type: functional, cell-based; in short: as §1
T4 sequence (Q14416 whole entry): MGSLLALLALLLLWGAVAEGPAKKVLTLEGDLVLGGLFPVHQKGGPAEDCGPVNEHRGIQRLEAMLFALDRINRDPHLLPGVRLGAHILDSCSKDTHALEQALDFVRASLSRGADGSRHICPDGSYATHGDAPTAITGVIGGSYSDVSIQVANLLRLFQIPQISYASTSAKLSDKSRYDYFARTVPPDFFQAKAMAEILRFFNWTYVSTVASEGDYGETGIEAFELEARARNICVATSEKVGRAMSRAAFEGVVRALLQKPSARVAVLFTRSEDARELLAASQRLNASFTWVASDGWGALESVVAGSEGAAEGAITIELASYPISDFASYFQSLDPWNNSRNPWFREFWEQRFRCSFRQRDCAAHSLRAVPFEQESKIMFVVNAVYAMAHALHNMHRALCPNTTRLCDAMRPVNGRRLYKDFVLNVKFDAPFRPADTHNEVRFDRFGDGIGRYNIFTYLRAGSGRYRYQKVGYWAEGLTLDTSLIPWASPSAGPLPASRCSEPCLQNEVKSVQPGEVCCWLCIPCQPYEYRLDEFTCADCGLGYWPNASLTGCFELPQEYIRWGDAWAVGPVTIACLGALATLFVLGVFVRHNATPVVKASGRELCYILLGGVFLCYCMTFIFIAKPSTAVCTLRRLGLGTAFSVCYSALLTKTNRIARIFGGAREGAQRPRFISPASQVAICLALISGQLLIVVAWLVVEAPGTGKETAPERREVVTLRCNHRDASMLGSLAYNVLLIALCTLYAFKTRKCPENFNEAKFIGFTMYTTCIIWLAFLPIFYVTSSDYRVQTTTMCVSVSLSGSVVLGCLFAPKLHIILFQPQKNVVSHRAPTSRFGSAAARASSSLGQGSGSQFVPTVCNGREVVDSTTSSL

[5] = target: T4, Metabotropic glutamate receptor 2; experiment: Agonist activity of the compound at Metabotropic Excitatory Amino acid Receptors Expressed in CHO cells. mGlu2; type: functional, cell-based
In short: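 CHO cells expressing mGlu2, mGlu4a or mGlu6, seeded 2 days before assay. Incubated 10 min in PBS with ligand, 10 µM forskolin and 1 mM IBMX. EC50 from dose-response, mean ± SEM of at least two independent experiments.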

[6] = target: T1, Metabotropic glutamate receptor 1; experiment: Agonist activity of the compound at Metabotropic Excitatory Amino acid Receptors Expressed in CHO cells. mGlu1-alpha; type: functional, cell-based
In short: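 CHO cells stably expressing mGlu1α, seeded 2 days before assay and labelled with [3H]inositol (1 µCi/mL) for 24 h. Ligand in PBS-LiCl for 20 min; total [3H]inositol mono-, bis- and trisphosphates by ion-exchange chromatography, fold over buffer-only control. EC50 from dose-response, mean ± SEM of at least two independent experiments.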

[7] = target: T3, Metabotropic glutamate receptor 6; experiment: Agonist activity of the compound at Metabotropic Excitatory Amino acid Receptors Expressed in CHO cells. mGlu6; type: functional, cell-based
In short: (§2)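 CHO cells expressing mGlu2, mGlu4a or mGlu6, seeded 2 days before assay. Incubated 10 min in PBS with ligand, 10 µM forskolin and 1 mM IBMX. […] EC50 from dose-response, mean ± SEM of at least two independent experiments.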

Glutamate NMDA receptor [8] = experiment: Agonistic activity at NMDA receptor of rat brain membrane using [3H]MK-801 as radioligand; type: functional
In short: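 Rat brain membranes were prepared per Ransom and Stec. [3H]MK-801 binding was run on fully stimulated membranes, with incubation lengthened to 4 h.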

Glutamate NMDA receptor [9] = experiment: The compound was evaluated for agonist activity at NMDA receptor in rat cortical wedge preparation; type: functional
In short: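 Rat cortical wedge under superfusion. Test and standard compounds were dissolved in the superfusion medium, and the potential difference between the recording and reference electrodes was charted.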

[10] = target: Glutamate receptor ionotropic, AMPA (Rattus norvegicus, UniProt P19490+P19491+P19492+P19493); experiment: Agonistic activity at Ionotropic glutamate receptor AMPA of rat brain membrane using [3H]AMPA as radioligand; type: functional
[11] = target: Glutamate receptor ionotropic, kainate; experiment: The compound was evaluated for agonist to competitive inhibition of radioligand ([3H]- kainic acid ) at Ionotropic glutamate receptor kainate; type: functional
[12] = target: T2, Metabotropic glutamate receptor 4; experiment: Agonist activity of the compound at Metabotropic Excitatory Amino acid Receptors Expressed in CHO cells. mGlu4a; type: functional, cell-based; in short: as §2

T2 sequence (Q14833 whole entry): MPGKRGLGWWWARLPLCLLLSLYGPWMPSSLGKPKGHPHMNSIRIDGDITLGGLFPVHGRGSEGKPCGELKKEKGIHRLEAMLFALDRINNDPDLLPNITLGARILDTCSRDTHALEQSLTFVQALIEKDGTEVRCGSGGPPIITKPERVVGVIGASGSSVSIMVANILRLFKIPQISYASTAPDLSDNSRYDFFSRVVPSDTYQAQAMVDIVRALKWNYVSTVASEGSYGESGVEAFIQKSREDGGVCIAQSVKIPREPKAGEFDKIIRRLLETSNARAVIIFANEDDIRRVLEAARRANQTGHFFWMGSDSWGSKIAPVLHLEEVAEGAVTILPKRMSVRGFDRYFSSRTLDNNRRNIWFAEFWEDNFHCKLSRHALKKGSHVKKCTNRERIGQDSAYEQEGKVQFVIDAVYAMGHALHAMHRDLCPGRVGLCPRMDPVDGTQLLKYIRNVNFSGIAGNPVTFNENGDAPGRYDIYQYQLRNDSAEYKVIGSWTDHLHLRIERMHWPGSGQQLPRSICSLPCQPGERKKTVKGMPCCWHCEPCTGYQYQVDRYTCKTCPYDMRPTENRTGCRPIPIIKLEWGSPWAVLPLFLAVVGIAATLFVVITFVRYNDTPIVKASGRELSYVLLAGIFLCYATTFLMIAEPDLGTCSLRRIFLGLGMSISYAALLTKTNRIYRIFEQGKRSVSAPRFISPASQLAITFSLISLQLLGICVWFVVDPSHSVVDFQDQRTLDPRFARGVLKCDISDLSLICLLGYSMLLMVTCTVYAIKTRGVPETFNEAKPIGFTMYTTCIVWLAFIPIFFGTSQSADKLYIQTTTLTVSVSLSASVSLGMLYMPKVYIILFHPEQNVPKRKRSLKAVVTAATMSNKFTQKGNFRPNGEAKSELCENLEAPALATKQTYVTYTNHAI
T1 sequence (Q13255 whole entry): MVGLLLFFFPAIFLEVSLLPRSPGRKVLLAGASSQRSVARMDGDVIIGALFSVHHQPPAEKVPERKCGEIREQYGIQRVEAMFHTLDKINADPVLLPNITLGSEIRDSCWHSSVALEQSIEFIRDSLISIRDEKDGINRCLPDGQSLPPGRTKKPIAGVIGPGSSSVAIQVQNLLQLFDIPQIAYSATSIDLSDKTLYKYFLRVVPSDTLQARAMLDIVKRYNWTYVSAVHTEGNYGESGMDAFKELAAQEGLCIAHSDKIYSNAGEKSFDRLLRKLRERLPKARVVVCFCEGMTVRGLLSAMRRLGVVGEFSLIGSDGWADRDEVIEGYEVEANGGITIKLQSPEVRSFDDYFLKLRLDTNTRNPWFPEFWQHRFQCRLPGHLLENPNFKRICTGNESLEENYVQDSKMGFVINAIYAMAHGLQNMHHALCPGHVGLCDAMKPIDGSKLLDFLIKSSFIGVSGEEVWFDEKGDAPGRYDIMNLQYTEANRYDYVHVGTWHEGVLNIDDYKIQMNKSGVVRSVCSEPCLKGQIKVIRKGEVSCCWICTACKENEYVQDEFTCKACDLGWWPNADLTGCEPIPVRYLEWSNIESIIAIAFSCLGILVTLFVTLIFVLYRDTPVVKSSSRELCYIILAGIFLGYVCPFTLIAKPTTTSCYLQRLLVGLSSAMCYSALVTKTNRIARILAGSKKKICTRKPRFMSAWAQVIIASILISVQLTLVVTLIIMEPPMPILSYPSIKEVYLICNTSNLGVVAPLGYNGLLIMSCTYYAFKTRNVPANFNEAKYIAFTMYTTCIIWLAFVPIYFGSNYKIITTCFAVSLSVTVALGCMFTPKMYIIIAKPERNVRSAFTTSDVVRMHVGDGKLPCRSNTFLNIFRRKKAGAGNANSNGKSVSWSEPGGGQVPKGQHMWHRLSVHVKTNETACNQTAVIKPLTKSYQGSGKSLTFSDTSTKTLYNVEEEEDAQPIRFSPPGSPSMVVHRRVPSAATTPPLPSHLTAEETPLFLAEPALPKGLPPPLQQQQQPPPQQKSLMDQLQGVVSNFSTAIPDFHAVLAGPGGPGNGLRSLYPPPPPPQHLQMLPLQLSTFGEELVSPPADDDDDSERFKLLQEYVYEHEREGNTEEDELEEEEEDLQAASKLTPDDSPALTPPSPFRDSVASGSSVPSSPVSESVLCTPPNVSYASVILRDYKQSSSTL

Structure (SMILES)	EC50 [1] [µM]	EC50 [3] [µM]	EC50 [4] [µM]	also measured
Cc1onc(O)c1CCC(N)C(=O)O (stereo not drawn)	> 1000	82	> 1000	EC50 [2]: > 3000 µM
NC(CCCCC(=O)O)C(=O)O (stereo not drawn)	> 1000	> 1000	> 1000	
Cc1o[nH]c(=O)c1CCCCC(N)C(=O)O (stereo not drawn)	> 1000	> 1000	> 1000	
N[C@H](CCCC(=O)O)C(=O)O	> 1000	> 1000	> 1000	
Cc1onc(O)c1C[C@@H](N)C(=O)O				EC50 [5]: > 1000 µM; EC50 [6]: > 1000 µM; EC50 [7]: > 1000 µM
Cc1o[nH]c(=O)c1C(N)C(=O)O (stereo not drawn)				IC50 (Glutamate NMDA receptor [8]): > 100 µM; EC50 (Glutamate NMDA receptor [9]): 12 µM; IC50 [10]: > 100 µM; EC50 [6]: > 1000 µM; IC50 [11]: > 100 µM; EC50 [7]: > 1000 µM
NC(CCCCCC(=O)O)C(=O)O (stereo not drawn)	> 1000	> 1000	> 1000	
Cc1onc(O)c1CCCC(N)C(=O)O (stereo not drawn)	> 1000	410	> 1000	EC50 [2]: > 3000 µM
N[C@@H](CCCC(=O)O)C(=O)O [(S)-2-AMINOADIPIC ACID]	> 1000	140	35	EC50 [2]: > 3000 µM
Cc1onc(O)c1C[C@H](N)C(=O)O [(S)-AMPA]				EC50 [5]: > 1000 µM; EC50 [6]: > 1000 µM; EC50 [7]: 220 µM; EC50 [12]: > 3000 µM
N[C@@H](CC(=O)O)C(=O)O [ASPARTIC ACID]	> 1000	> 1000	> 1000	
N[C@H](CC(=O)O)C(=O)O [D-ASPARTATE]	> 1000	> 1000	> 1000	
